An excerpt weighted towards active compounds, which were near 3.1% of everything screened.
GalR3 antag: human GalR3 antagonism. O60755. HEK293 GalR3-CNG cAMP membrane potential fluorescence; galR3 body fused to GalR1 C-terminus. inhibition, % at 3 µM. 0.44% of 360,000 active;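 active = inhibition above the screen-wide average plus 3 SD, cut at about 13% in these data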;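 also: forskolin and galanin both at EC90 stimulate the cells; cAMP rise reported by CNG channel membrane potential dye signal; 0% = forskolin plus galanin with DMSO and 100% = forskolin alone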
GPR7 antagonist: blocks human GPR7 receptor signaling; GPR7-expressing cells, fluorescence antagonist assay; AID 1861; P48145; inhibition, % at 4.4 µM; 1.1% of 290,000 active; in the data active = inhibition above about 16%, passing the limit was not always enough;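 also: cells stimulated with the agonist NPW; 0% = agonist with vehicle and 100% = vehicle without agonist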
CHO parental Ca: signal in parental CHO cells, OX1R antagonist counter-screen. inhibition, % at 5.6 µM. parental CHO-K1, ATP-induced calcium, Fluo-8 fluorescence. AID 463079. 0.63% of 330,000 active;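 active = inhibition above that plate's mean sample inhibition plus 3 SD, cut at about 26% in these data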;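 also: 0% = ATP-challenged DMSO wells and 100% = DMSO wells without ATP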
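test system = CHO parental line | reagent = ATP stimulus | measured by = intracellular calcium via Fluo-8 no-wash fluorescent dye | control set = ATP and no-ATP DMSO wells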
OX1R antag-1: human HCRTR1 antagonism; O43613; CHO/OX1R cells, Fluo-8 calcium fluorescence, orexin A; inhibition, % at 5 µM; 0.43% of 330,000 active; AID 434989;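 active = inhibition above its plate's threshold, mean inhibition of all tested compounds on the plate plus 3 SD, cut at about 37% in these data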;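 also: 0% = orexin A challenge wells and 100% = SB-334867-A antagonist wells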
Target sequence (O43613 whole entry, looked up): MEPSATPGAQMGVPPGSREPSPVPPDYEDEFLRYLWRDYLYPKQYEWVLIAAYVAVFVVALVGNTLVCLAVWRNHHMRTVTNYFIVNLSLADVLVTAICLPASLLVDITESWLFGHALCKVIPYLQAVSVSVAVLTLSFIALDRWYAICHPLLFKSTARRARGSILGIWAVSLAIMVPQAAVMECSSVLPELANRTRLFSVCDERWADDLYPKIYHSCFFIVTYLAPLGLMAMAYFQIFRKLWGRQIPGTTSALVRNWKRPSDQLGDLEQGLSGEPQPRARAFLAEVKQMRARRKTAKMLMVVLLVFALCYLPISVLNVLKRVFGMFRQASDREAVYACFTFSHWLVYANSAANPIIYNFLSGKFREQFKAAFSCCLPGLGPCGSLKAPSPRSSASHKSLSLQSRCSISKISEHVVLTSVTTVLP
OX1R antag-2: OX1R (human) antagonism; OX1R-expressing cells, FRET antagonist read-out; 1.8% of 330,000 active; O43613; AID 485270; inhibition, % at 6.6 µM; in the data active = inhibition mostly above about 38%, no sharp cut-off; inactive = mostly below about 40%;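 also: 0% = agonist challenge alone and 100% = reference antagonist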
Numbers without * were called inactive; . = no result given.

SMILES | GalR3 antag | GPR7 antagonist | CHO parental Ca | OX1R antag-1 | OX1R antag-2
CCOc1cc2c(cc1C=O)OC(C)C2 (centres undefined) | -4 | -8 | 10 | -4 | 21
CC1(C)Cc2cccc(OCC(=O)OCc3nnc(-c4ccccc4)o3)c2O1 | -7 | . | -14 | -22 | 3
Cc1ccc2c(c1)C(=O)C(=O)N2CCOc1ccccc1 | -2 | 33* | -1 | -7 | 20
CCC(=O)N1CCCC1(C)C(=O)Nc1ccc2nc(C)ccc2c1 (centres undefined) | -1 | . | . | . | .
Cc1ccc(C(=O)NCC(=O)OCc2nnc(-c3ccc([N+](=O)[O-])cc3)o2)s1 | -4 | . | -14 | -17 | 38*
Clc1ccc(-c2cn3c(n2)-c2ccccc2C3)cc1Cl | -5 | -3 | -21 | -9 | 51*
Cc1[nH]c2ccccc2c1C(=O)CN1C(=O)NC(C)(c2ccc(Cl)cc2Cl)C1=O (centres undefined) | -12 | 62* | 23 | 34 | 13
O=C(Nc1ccc2ncccc2c1)Nc1ccc2ncccc2c1 | -6 | 5 | -14 | -4 | 76*
COc1ccccc1NC(=O)C1CCCN1S(=O)(=O)c1cccc2nsnc12 (centres undefined) | . | -19 | -12 | 20 | 76*
Cn1nc(C(F)(F)F)c(CO)c1Sc1ccc(F)cc1 | -3 | 1 | 29* | -2 | 15
COc1ccccc1NC(=O)COC(=O)c1cc2ccccc2cc1O | -2 | . | -22 | -11 | 9
CSc1ccc(S(=O)(=O)NCC(=O)OCC(=O)NCC2CCCO2)cc1[N+](=O)[O-] (centres undefined) | 5 | . | -13 | 3 | 56*
COc1ccc(CCN2Cc3c(cccc3[N+](=O)[O-])C2=O)cc1OC | -10 | -13 | -2 | -27 | 38*
CSc1ccc(Cn2c(C)c(C(=O)NCc3cccs3)sc2=O)cc1 | -5 | . | . | . | .
N#CC1=C(N)N2C(=C(C#N)C13CCCCC3)SC1CCCCC12O (centres undefined) | -4 | -4 | 33* | 14 | 5
Fc1cccc(Cc2c(-c3ccco3)nc3ccc(Br)cn23)c1 | 4 | . | . | . | .
Cc1ccc(C(=O)c2coc3c2C(=O)C(=O)c2ccccc2-3)cc1 | -5 | 11 | -25 | 1 | 47*
COC(=O)c1cc2c(c3c4cc(F)ccc4n(S(=O)(=O)c4ccc(C)cc4)c13)C(=O)N(Cc1ccccc1)C2 | -6 | . | . | . | .
COc1ccc(-c2ccc(CN3C(CC(C)C)C(=O)N(Cc4cn(CCC5OCCO5)nn4)CCS3(=O)=O)cc2)cc1OC (centres undefined) | 2 | . | . | . | .
O=C1N=C(N2C=CC(=C3C=CNC=C3)C=C2)/C(=C/N=NC(=O)c2ccccc2)S1 | -10 | -5 | 1 | -12 | 80*
O=C1C=C(c2ccccc2)C(=O)N1Nc1ccccc1 | 0 | 1 | 14 | 26 | 27
CCOC(=O)c1c(NC(=O)CSc2nnc(-c3c[nH]c4ccccc34)n2CCOC)sc2c1CCCC2 | . | 1 | 2 | 12 | 41*
N#Cc1ccccc1NC(=O)CSc1nnc(-c2ccccc2O)n1-c1ccccc1 | -2 | -5 | -15 | 9 | 43*
COc1ccc(C(C)NC(=O)c2cccc([N+](=O)[O-])c2)cc1OC (centres undefined) | 4 | 6 | -7 | -23 | 23
COC(=O)c1[nH]c2c(c1C)C(=O)CC(c1ccccc1)C2 (centres undefined) | -2 | 3 | -15 | 6 | 17
SMILES | GalR3 antag | GPR7 antagonist | CHO parental Ca | OX1R antag-1 | OX1R antag-2
O=C(Nc1cccnc1)c1cc(-c2cc(Cl)ccc2O)n[nH]1 | 0 | -1 | -18 | -16 | 67*
O=[N+]([O-])c1ccc(-c2nc(-c3ccncc3)no2)cc1 | -4 | -14 | -18 | -4 | 64*
N#Cc1c(-c2ccccc2)nc(SCC(=O)N(c2ccccc2)c2ccccc2)[nH]c1=O | -5 | 3 | -5 | -10 | 23
COC(=O)c1cc2c(c3c4cc(C)ccc4n(S(=O)(=O)c4ccc(C)cc4)c13)C(=O)N(Cc1ccc(C(F)(F)F)cc1)C2 | -6 | . | . | . | .
S=c1[nH]nc(-c2cccs2)n1/N=C/c1c(Cl)cccc1Cl | -10 | -19 | 34* | 51* | 108*
CCOC(=O)[C@]12CCC=C1N(Cc1cccc3ccccc13)C(=O)[C@H](CC(=O)N1CCSCC1)C2 | -6 | . | . | . | .
COc1cccc(-c2cnc3c(NC=O)cc(-c4cc(OC)c(OC)c(OC)c4)cn23)c1 | -1 | . | . | . | .
O=C(NC1CCCC1)C(c1ccc(F)cc1)N1CCC(O)(c2ccc(Cl)cc2)CC1 (centres undefined) | -5 | . | . | . | .
C=CCNc1cccc2c1S(=O)(=O)N[C@H](CC(C)C)CO2 | -4 | . | . | . | .
CCCC(OC(=O)CN1C(=O)COc2ccccc21)C(=O)NC1CCCC1 (centres undefined) | . | 15 | -12 | -15 | 10
CCCCc1c(-c2ccccc2OC)ncn1Cc1ccc(C)cc1 | -7 | . | . | . | .
COCCCN(C(=O)CSCC(=O)Nc1ccc(C)cc1)c1c(N)n(Cc2ccccc2)c(=O)[nH]c1=O | -3 | . | . | . | .
O=C(Nc1ccc(Cl)cc1)c1cc2c(cc1O)[nH]c1ccccc12 | -4 | 43* | 72* | 55* | 52*
CS(=O)(=O)Nc1ccccc1C(=O)Nc1cc(Cl)cc(Cl)c1 | -7 | -3 | 19 | 11 | 46*
CC(C)(C)c1ccc(OCC(=O)N(c2ccccn2)C2CCCCC2)cc1 | -3 | 5 | 52* | -17 | 15
O=C(CCCSc1nc2ccccc2[nH]1)N1CCN(c2ccc([N+](=O)[O-])cc2)CC1 | 1 | 18* | 50* | 59* | 36
CCNC(=O)C1(C)CCCN(Cc2cccc3ccccc23)C1 (centres undefined) | -2 | . | . | . | .
COc1cccc(CN(C)C(=O)[C@H]2O[C@@H](n3cnc4c(=O)[nH]c(N)nc43)[C@H](O)[C@@H]2O)c1 | -6 | . | . | . | .
COc1ccc(C(N)c2csc(Nc3ccc(C(=O)NCCCO)cn3)n2)cc1 (centres undefined) | -2 | . | . | . | .
COC(=O)C1=C(O)/C(=C/c2cccc(OC)c2O)N=C1C | 6 | -12 | 14 | -16 | 63*
O=C(NCC(c1ccco1)N1CCOCC1)c1ccc([N+](=O)[O-])cc1 (centres undefined) | 2 | 5 | -9 | -4 | 67*
O=C(CN1C(=O)c2ccc([N+](=O)[O-])cc2C1=O)NCc1ccc(C(=O)O)cc1 | -2 | -1 | 0 | -12 | 62*
O=C(OCC(=O)N1CCCC1=O)c1cccc([N+](=O)[O-])c1 | -2 | -10 | -4 | -19 | 48*
COc1ccc(CCNC(=O)c2ccc([N+](=O)[O-])cc2Cl)cc1OC | 2 | . | -12 | 4 | 71*
CC(O)(c1cccnc1)c1nc(-c2ccc(F)c(Cl)c2)cs1 (centres undefined) | -5 | . | . | . | .
CN(C=[N+](C)C)c1cccc2c1C(=O)c1ccccc1C2=O | -1 | -10 | -2 | -12 | 75*
Cc1cccc(OCCC(=O)Nc2ccc(C)c(S(=O)(=O)N3CCOCC3)c2)c1 | 0 | . | -9 | -6 | 11
O=c1c(O)c(-c2cccs2)oc2ccccc12 | -3 | 0 | 49* | 19 | 24

High-throughput results as filed in PubChem.
